HTRA1 inh = HTRA1 serine protease inhibitors, primary screen, biochemical, fluorescence polarization, HTS; Q92743; recombinant HTRA1, FP-rhodamine activity-based probe; inhibition, % at 5.96 µM; 340,000 compounds, 0.5% hits; AID 504803, 2011; in the data active = inhibition above about 36%;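 also: 0% = enzyme with DMSO and 100% = wells lacking enzyme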
mABHD4 FP = ABHD4 inhibitors, primary screen, biochemical, fluorescence polarization, mouse. purified mABHD4, FP-Rh probe fluorescence polarization. 370,000 compounds, 0.54% hits. inhibition, % at 8.92 µM. AID 720543, 2013;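 active = inhibition exceeding the mean over every tested compound plus 3 SD, cut at about 30% in these data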;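 also: 0% = plate median of compound wells and 100% = S159A mutant with DMSO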
Target sequence (Q8VD66 whole entry, looked up): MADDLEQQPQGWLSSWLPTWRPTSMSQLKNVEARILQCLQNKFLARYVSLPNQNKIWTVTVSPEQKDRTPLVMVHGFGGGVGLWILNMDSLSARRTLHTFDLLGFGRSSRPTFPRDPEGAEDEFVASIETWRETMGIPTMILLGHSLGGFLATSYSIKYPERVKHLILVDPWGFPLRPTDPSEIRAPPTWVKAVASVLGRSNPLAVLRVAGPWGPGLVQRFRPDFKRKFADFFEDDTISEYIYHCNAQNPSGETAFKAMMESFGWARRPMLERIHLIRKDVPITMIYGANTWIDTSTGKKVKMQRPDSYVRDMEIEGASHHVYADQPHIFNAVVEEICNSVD
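Assay system: Wild-type mouse ABHD4 protein | Medium: HEPES pH 7.0 buffer, 150 mM NaCl, 0.01% Pluronic F-127 | Incubation: Enzyme–compound pre-incubation 45 min, then probe 60 min, both 25 °C | Technique: Fluorescence polarization with parallel and perpendicular emission, 525/598 nm | Evaluation: % inhibition of FP-Rh probe binding versus controls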
pPAFAH FP inh = pPAFAH enzyme inhibitors, primary screen, biochemical, fluorescence polarization, human; Platelet-activating factor acetylhydrolase (Homo sapiens), Q13093; recombinant pPAFAH, FP-rhodamine probe fluorescence polarization; inhibition, % at 3.39 µM; 330,000 compounds, 1.5% hits; AID 463082, 2010;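 active = inhibition above the mean inhibition across the screen plus 3 SD, cut at about 25% in these data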;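 also: inhibitors block binding of the rhodamine activity-based probe so polarization drops; 0% = enzyme with DMSO and 100% = wells lacking pPAFAH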
PAFAH1B2 inh = PAFAH1B2 enzyme inhibitors, primary screen, biochemical, fluorescence polarization, human; recombinant PAFAH1B2, FP-rhodamine activity probe; AID 492953, 2010; Platelet-activating factor acetylhydrolase IB subunit alpha2 (Homo sapiens), P68402; 340,000 compounds, 1.2% hits; inhibition, % at 3.39 µM;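 active = inhibition above the mean of all tested compounds plus 3 SD, cut at about 24% in these data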;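 also: 0% = enzyme with DMSO and 100% = wells lacking PAFAH1B2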
PAFAH2 inh = PAFAH2 enzyme inhibitors, primary screen, biochemical, fluorescence polarization, human | Platelet-activating factor acetylhydrolase 2, cytoplasmic (Homo sapiens), Q99487 | inhibition, % at 3.39 µM | recombinant PAFAH2, FP-rhodamine activity probe | 340,000 compounds, 0.99% hits;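 active = inhibition above the mean over all tested compounds plus 3 SD, cut at about 30% in these data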;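 also: inhibitors block probe labeling of enzyme so polarization drops; 0% = enzyme with DMSO and 100% = wells lacking PAFAH2 protein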
PAFAH1B3 inh = PAFAH1B3 enzyme inhibitors, primary screen, biochemical, fluorescence polarization, human; AID 492972, 2010; recombinant PAFAH1B3, FP-rhodamine probe; 340,000 compounds, 0.28% hits; inhibition, % at 3.39 µM; Platelet-activating factor acetylhydrolase IB subunit alpha1 (Homo sapiens), Q15102;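 active = inhibition above the screen-wide average of all tested compounds plus 3 SD, cut at about 25% in these data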;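 also: 0% = enzyme with DMSO only and 100% = wells lacking PAFAH1B3 protein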
Target sequence (Q15102 whole entry, looked up): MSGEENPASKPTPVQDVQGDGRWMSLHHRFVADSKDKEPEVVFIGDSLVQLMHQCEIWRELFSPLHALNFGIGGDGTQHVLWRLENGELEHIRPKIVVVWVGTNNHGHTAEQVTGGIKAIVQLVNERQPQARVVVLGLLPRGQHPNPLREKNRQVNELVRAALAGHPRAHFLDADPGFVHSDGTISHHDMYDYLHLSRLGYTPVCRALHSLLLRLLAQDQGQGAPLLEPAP
HTRA1 conf = HTRA1 protease inhibitors, retest, confirmation, biochemical, fluorescence polarization; shares compounds with HTRA1 inh; inhibition, % at 5.96 µM; recombinant HTRA1, FP-rhodamine activity-based probe; 1,600 compounds, 66% hits;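 active = mean inhibition over three repeats above a set limit taken from the earlier primary screen, cut at about 37% in these data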;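 also: 0% = HTRA1 with DMSO and 100% = wells lacking HTRA1; inhibitors block probe binding so polarization drops and inhibition rises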
ABHD4 confirm = ABHD4 inhibitors, retest, confirmation, biochemical, fluorescence polarization, mouse. purified mABHD4, FP-Rh probe fluorescence polarization. shares compounds with mABHD4 FP. AID 720658, 2013. 1,800 compounds, 55% hits. inhibition, % at 8.92 µM;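 active = mean inhibition across replicates above the hit cutoff set in the primary screen, cut at about 30% in these data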;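 also: 0% = wild-type ABHD4 with DMSO and 100% = catalytically dead S159A mutant with DMSO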
An asterisk follows results filed as active; . = no result given. Compounds with a hit are over-represented: about 2.8% of the library has one in this group of screens.

SMILES	HTRA1 inh	mABHD4 FP	pPAFAH FP inh	PAFAH1B2 inh	PAFAH2 inh	PAFAH1B3 inh	ABHD4 confirm	others
O=C(NCCN1CCC2(CC1)C(=O)NCN2c1ccccc1)c1ccc(OC(F)(F)F)cc1	.	8	.	.	.	.	.
O=C(N/N=C/c1c(O)n(CCc2ccc(F)cc2)c(=O)[nH]c1=O)c1ccccc1	.	-1	10	.	.	.	.
c1ccc2c(c1)-c1cccc3cccc-2c13	-4	-6	-6	1	6	4	.
O=[N+]([O-])c1cc(S(=O)(=O)c2ccc(O)c([N+](=O)[O-])c2)ccc1O	10	40*	28*	14	39*	29*	31*
Cc1[nH]c2ccc(OC(F)(F)F)cc2c1CCNCc1ccc(Cl)cc1	13	42*	.	-1	-2	9	31*
CC(C)NC1(c2ccccc2)CCCCC1	.	-3	.	.	.	.	.
C=CCn1c(O)c(C(C)=Nc2ccc(N(CC)CC)cc2)c(=O)[nH]c1=O	7	39*	24	1	-8	1	0
O=c1[nH]cc(N(CCCl)CCCl)c(=O)[nH]1	.	-7	.	.	.	.	.
O=C(NCCN1CCC2(CC1)C(=O)NCN2c1ccccc1)c1cc(C(F)(F)F)ccc1C(F)(F)F	.	11	.	.	.	.	.
O=C(N/N=C/c1c(O)n(Cc2ccccc2)c(=O)[nH]c1=O)c1ccccc1O	35	61*	23	34*	47*	33*	38*
O=[N+]([O-])c1ccc(N2CCCC2)c2ccncc12	4	7	5	9	-1	9	.
O=C(N/N=C/c1c(O)n(Cc2ccc(F)cc2)c(=O)[nH]c1=O)c1ccccc1O	24	34*	32*	35*	11	19	52*
c1ccc(-c2ccc3c(c2)CNCc2cnnn2-3)cc1	.	7	.	.	.	.	.
NCCc1cc(O)c(O)cc1O	73*	45*	.	55*	72*	88*	92*	HTRA1 conf=48*
CCOC(=O)[C@]12Cc3cc(C)ccc3[C@H]1N(C(C)C)C(=O)c1ccccc12	.	2	.	.	.	.	.
O=c1[nH]c2ccccc2n1C1CCN(C(CCc2ccccc2)c2nnnn2-c2ccc3c(c2)OCCO3)CC1 (stereo not given)	.	-9	.	.	.	.	.
COc1ccc(Cn2c(O)c(/C=N/NC(=O)c3ccccc3)c(=O)[nH]c2=O)cc1	10	-1	7	8	16	5	.
CCOC(=O)C1CCCN(c2ccc([N+](=O)[O-])c3nonc23)C1 (stereo not given)	47*	67*	.	50*	46*	39*	56*	HTRA1 conf=56*
FC(F)(F)c1ccc(-c2ccc3c(c2)CNCc2cnnn2-3)cc1	.	34*	.	.	.	.	25
O=C1C(Cl)=CC(=Nc2ccc(O)cc2)C=C1Cl	25	32*	10	3	3	14	58*
CC[n+]1c(-c2ccccc2)c2cc(N)ccc2c2ccc(N)cc21	109*	82*	.	65*	82*	90*	105*	HTRA1 conf=118*
CCOC(=O)[C@]12Cc3cc(C)ccc3[C@H]1N(C1CCCCC1)C(=O)c1cc(OC)ccc12	.	-11	.	.	.	.	.
COc1ccc(Cn2c(O)c(/C=N/NC(=O)c3ccccc3O)c(=O)[nH]c2=O)cc1	31	30*	27*	23	18	20	38*
CC1CC(OP(O)(=S)c2ccc(N(C)C)cc2NC(=O)c2cccs2)CC(C)(C)C1 (stereo not given)	-5	41*	7	40*	18	10	50*
Nc1c(Br)cc2c3c(cccc13)-c1ccccc1-2	.	55*	.	.	.	.	57*
SMILES	HTRA1 inh	mABHD4 FP	pPAFAH FP inh	PAFAH1B2 inh	PAFAH2 inh	PAFAH1B3 inh	ABHD4 confirm	others
CN(C)[C@@H]1C(=O)C(C(N)=O)=C(O)[C@@]2(O)C(=O)C3=C(O)c4c(O)ccc(Cl)c4[C@@](C)(O)[C@H]3C[C@@H]12	40*	57*	30*	9	12	15	8	HTRA1 conf=15
O=[N+]([O-])c1cccc(O)c1	8	-3	2	3	4	3	.
O=C(NC1CCCCC1)Oc1cc2oc(=O)sc2cc1Cl	8	31*	9	0	3	3	24
O=C(NCCN1CCC2(CC1)C(=O)NCN2c1ccccc1)c1ccccc1C(F)(F)F	.	-2	.	.	.	.	.
CN1C(=O)CCS(=O)(=O)C1c1ccc(Cl)cc1 (stereo not given)	.	3	.	.	.	.	.
CS(=O)(=O)N1Cc2cc(Br)ccc2-n2nncc2C1	.	-2	.	.	.	.	.
COc1ccc2[nH]c(C)c(CCNCc3cccnc3)c2c1	5	34*	1	4	7	3	3

Bioassay records as filed in PubChem.
